From ChEMBL document CHEMBL1141882, “Synthesis and biological testing of purine derivatives as potential ATP-competitive kinase inhibitors” (J Med Chem, 2005)

Tests used:
[1] = biological target: RAF proto-oncogene serine/threonine-protein kinase (Homo sapiens) (UniProt P04049); experiment: Inhibition of human RAF proto-oncogene serine/threonine-protein kinase at 30 uM
In short: (§1)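 Kinase activity assayed with ATP at 100 µM, deliberately higher than usual assay ATP levels because the inhibitors are assumed ATP-competitive. Results are reported as percent inhibition of each kinase.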

[2] = biological target: RAC-alpha serine/threonine-protein kinase (Homo sapiens) (UniProt P31749); experiment: Inhibition of human Protein kinase B alpha at 30 uM; in short: as §1
Sequence of RAC-alpha serine/threonine-protein kinase (Homo sapiens) (P31749 whole entry): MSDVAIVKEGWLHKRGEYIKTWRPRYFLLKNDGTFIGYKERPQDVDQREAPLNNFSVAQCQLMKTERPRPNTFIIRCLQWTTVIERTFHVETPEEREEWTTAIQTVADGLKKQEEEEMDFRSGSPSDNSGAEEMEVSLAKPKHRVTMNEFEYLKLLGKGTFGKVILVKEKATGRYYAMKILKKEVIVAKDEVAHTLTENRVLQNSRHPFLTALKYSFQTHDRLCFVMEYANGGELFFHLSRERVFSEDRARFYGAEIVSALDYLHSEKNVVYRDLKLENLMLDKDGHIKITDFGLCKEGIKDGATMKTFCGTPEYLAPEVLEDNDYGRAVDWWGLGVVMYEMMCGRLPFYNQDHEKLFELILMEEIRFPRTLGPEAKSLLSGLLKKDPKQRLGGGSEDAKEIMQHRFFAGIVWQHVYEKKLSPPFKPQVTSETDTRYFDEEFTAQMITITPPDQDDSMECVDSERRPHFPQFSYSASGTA

[3] = biological target: Ca2+/calmodulin-dependent protein kinase II (CaM kinase II) (Rattus norvegicus) (UniProt P11275+P08413+P15791+P11730); experiment: Inhibition of rat Calcium/calmodulin-dependent protein kinase type II at 30 uM; assay type: protein assay; in short: as §1
[4] = biological target: Mitogen-activated protein kinase 8 (Homo sapiens) (UniProt P45983); experiment: Inhibition of human c-Jun N-terminal kinase-1 alpha-1 at 30 uM; in short: as §1
Sequence of Mitogen-activated protein kinase 8 (Homo sapiens) (P45983 whole entry): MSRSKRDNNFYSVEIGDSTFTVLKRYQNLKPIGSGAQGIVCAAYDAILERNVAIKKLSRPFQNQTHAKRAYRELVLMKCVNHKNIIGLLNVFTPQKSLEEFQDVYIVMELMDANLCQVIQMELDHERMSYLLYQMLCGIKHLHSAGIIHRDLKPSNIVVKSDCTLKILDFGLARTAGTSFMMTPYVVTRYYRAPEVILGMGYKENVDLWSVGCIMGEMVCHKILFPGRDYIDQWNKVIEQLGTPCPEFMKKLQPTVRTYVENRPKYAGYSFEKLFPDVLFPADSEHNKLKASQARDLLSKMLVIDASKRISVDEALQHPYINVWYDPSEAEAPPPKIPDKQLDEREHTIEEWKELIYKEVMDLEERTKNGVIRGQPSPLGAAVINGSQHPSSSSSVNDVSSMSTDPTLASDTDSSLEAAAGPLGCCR

[5] = biological target: Protein kinase C alpha type (Homo sapiens) (UniProt P17252); experiment: Inhibition of human Protein kinase C alpha; design: concentration or dose not given beside the values; conditions: concentration not given here
[6] = biological target: Glycogen synthase kinase-3 beta (Homo sapiens) (UniProt P49841); experiment: Inhibition of human Glycogen synthase kinase-3 beta at 30 uM; in short: as §1
[7] = biological target: Mitogen-activated protein kinase 9 (Homo sapiens) (UniProt P45984); experiment: Inhibition of human c-Jun N-terminal kinase-2 alpha-2 at 30 uM; in short: as §1
Sequence of Mitogen-activated protein kinase 9 (Homo sapiens) (P45984 whole entry, looked up): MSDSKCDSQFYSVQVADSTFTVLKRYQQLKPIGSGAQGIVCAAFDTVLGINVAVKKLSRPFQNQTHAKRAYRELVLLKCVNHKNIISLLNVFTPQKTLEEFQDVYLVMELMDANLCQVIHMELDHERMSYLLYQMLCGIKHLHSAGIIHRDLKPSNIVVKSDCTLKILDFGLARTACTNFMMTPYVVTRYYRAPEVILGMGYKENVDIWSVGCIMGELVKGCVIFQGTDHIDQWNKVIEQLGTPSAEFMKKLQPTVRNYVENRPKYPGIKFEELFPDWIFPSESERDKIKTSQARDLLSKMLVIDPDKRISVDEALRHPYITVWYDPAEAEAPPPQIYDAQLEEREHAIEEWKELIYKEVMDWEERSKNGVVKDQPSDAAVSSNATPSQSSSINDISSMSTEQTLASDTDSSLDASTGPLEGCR

[8] = biological target: Dual specificity mitogen-activated protein kinase kinase 1 (Homo sapiens) (UniProt Q02750); experiment: Inhibition of human Mitogen activated protein kinase kinase 1 (MEK1) at 30 uM; in short: as §1
Sequence of Dual specificity mitogen-activated protein kinase kinase 1 (Homo sapiens) (Q02750 whole entry): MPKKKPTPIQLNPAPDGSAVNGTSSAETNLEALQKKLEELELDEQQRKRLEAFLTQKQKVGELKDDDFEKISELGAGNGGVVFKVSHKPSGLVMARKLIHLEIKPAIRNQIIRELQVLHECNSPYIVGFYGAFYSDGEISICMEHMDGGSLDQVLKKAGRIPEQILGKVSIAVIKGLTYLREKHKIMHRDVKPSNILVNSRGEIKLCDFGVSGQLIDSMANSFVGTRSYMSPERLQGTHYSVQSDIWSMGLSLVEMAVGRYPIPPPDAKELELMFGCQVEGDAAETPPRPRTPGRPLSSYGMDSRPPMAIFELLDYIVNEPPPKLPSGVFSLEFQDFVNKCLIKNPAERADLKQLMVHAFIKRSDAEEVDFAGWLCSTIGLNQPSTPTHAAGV

[9] = biological target: Mitogen-activated protein kinase 14 (Homo sapiens) (UniProt Q16539); experiment: Inhibition of human stress-activated protein kinase-2 alpha (p38 MAP-kinase) at 30 uM; in short: as §1
Sequence of Mitogen-activated protein kinase 14 (Homo sapiens) (Q16539 whole entry): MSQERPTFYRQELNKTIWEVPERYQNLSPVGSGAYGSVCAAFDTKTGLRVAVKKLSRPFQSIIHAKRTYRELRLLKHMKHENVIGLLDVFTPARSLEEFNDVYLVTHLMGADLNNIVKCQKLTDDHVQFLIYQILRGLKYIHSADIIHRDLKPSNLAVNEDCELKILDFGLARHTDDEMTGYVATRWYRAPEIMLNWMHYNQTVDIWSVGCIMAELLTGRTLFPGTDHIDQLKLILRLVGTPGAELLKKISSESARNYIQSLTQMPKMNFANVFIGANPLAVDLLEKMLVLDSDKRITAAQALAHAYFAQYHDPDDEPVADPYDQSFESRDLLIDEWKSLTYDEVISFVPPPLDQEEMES

[10] = biological target: Rho-associated protein kinase 2 (Homo sapiens) (UniProt O75116); experiment: Inhibition of human Rho-dependent protein kinase-II at 30 uM
[11] = biological target: Mitogen-activated protein kinase 1 (Homo sapiens) (UniProt P28482); experiment: Inhibition of human Mitogen-activated protein kinase 2 at 30 uM; in short: as §1
Sequence of Mitogen-activated protein kinase 1 (Homo sapiens) (P28482 whole entry): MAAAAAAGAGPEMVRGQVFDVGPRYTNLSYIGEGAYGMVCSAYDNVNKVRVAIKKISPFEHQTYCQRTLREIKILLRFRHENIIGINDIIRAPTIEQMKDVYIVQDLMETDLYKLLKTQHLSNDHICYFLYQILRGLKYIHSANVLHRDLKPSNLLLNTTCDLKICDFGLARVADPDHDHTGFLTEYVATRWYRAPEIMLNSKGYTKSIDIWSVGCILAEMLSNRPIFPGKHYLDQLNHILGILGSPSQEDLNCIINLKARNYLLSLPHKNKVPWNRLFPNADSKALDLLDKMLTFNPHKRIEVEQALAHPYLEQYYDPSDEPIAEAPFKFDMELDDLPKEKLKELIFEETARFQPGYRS

[12] = biological target: Tyrosine-protein kinase Lck (Homo sapiens) (UniProt P06239); experiment: Inhibition of human lymphocyte protein tyrosine kinase Lck at 30 uM; in short: as §1
Sequence of Tyrosine-protein kinase Lck (Homo sapiens) (P06239 2-509 limits assumed): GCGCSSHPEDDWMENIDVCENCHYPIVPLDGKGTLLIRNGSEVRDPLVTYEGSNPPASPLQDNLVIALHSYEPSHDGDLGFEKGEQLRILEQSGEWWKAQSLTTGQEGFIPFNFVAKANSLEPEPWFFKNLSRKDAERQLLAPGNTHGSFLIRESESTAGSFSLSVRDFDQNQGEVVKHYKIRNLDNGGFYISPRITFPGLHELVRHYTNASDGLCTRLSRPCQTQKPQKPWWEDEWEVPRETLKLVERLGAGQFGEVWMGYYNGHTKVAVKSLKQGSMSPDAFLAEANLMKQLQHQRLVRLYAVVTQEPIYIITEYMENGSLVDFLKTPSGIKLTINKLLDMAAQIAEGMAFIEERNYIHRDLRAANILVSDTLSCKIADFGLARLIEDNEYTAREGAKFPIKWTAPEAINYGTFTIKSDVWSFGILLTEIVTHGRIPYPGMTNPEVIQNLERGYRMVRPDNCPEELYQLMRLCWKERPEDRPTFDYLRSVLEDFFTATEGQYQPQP

[13] = biological target: cAMP-dependent protein kinase (PKA) (Homo sapiens) (UniProt P22694+P17612+P22612); experiment: Inhibition of human cAMP-dependent protein kinase (PKA); assay type: protein assay; design: concentration or dose not given beside the values; conditions: concentration not given here
[14] = biological target: Mitogen-activated protein kinase 10 (Rattus norvegicus) (UniProt P49187); experiment: Inhibition of rat c-Jun N-terminal kinase-3 at 30 uM; in short: as §1
Sequence of Mitogen-activated protein kinase 10 (Rattus norvegicus) (P49187 whole entry): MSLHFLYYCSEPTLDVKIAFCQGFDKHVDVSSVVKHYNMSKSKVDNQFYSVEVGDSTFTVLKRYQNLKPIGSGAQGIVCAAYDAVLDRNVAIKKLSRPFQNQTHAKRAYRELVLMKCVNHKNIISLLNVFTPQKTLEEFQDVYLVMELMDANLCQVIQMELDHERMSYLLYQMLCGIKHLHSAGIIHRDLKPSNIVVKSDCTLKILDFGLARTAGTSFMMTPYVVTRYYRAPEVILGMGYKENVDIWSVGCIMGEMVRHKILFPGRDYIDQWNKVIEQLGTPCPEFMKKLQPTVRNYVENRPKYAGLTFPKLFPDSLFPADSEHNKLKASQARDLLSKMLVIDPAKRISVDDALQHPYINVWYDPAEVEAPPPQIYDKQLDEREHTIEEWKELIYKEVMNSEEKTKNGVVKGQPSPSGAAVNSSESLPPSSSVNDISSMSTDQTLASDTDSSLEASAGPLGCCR

Sequence of RAF proto-oncogene serine/threonine-protein kinase (Homo sapiens) (P04049 whole entry): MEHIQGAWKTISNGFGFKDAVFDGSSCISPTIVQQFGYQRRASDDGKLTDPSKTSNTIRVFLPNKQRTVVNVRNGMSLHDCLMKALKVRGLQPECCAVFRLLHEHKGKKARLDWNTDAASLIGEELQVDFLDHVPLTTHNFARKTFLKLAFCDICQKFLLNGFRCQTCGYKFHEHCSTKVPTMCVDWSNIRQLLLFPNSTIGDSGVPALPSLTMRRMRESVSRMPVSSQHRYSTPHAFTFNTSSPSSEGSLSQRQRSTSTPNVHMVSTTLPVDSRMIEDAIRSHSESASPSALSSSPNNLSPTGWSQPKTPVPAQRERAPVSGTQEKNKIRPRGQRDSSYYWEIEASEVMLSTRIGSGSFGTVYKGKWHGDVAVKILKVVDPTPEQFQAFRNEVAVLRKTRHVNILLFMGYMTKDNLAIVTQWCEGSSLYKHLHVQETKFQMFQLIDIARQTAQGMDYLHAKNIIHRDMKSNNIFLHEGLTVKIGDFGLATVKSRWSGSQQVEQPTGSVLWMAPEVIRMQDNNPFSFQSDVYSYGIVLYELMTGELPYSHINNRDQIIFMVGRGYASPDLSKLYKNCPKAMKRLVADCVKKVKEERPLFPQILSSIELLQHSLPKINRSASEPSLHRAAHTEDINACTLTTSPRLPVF

SMILES	inhibition [1]	inhibition [2]	inhibition [3]	inhibition [4]	inhibition [5]	inhibition [6]	inhibition [7]	inhibition [8]	inhibition [9]	inhibition [10]	inhibition [11]	inhibition [12]	inhibition [13]	inhibition [14]
Fc1ccc(-[n+]2c[nH]c3ncncc32)cc1	0%	0%	0%	1%	2%	0%	0%	0%	0%	2%	0%	9%	0%	4%
c1ccc(Cc2[nH]cnc3ncnc2-3)cc1	9%	0%	2%	0%	7%	5%	0%	3%	8%	1%	3%	0%	7%	30%
Cn1c(-c2ccccc2)nc2c(Sc3ccccc3)ncnc21	12%	42%	1%	0%	13%	0%	0%	4%	44%	1%	0%	5%	3%	12%
Nc1ncnc2ncn(Cc3ccc(F)cc3)c12	28%	0%	8%	4%	14%	0%	7%	8%	8%	6%	5%	0%	7%	25%
Cn1cnc2c(Nc3ccc(F)cc3)ncnc21	27%	0%	8%	5%	11%	14%	6%	8%	13%	7%	57%	9%	0%	19%
Fc1ccc(C[n+]2c[nH]c3ncncc32)cc1	7%	8%	5%	0%	15%	10%	0%	0%	5%	4%	4%	13%	0%	12%
Clc1ncnc2ncn(Cc3ccccc3)c12	12%	0%	0%	0%	12%	9%	1%	0%	7%	6%	1%	0%	0%	11%
Fc1ccc(Cn2cnc3c(Cl)ncnc32)cc1	4%	0%	0%	0%	14%	8%	0%	1%	10%	0%	0%	0%	0%	20%

Second part, the compound after the results:

inhibition [1]	inhibition [2]	inhibition [3]	inhibition [4]	inhibition [5]	inhibition [6]	inhibition [7]	inhibition [8]	inhibition [9]	inhibition [10]	inhibition [11]	inhibition [12]	inhibition [13]	inhibition [14]	SMILES
6%	4%	0%	0%	7%	0%	2%	0%	19%	0%	0%	10%	3%	5%	Cn1c(-c2ccc(S(C)(=O)=O)cc2)nc2c(Sc3ccc(F)cc3)ncnc21
25%	0%	0%	1%	2%	7%	0%	7%	7%	5%	11%	19%	1%	17%	Nc1ncnc2c1ncn2Cc1ccccc1
0%	1%	0%	0%	5%	19%	0%	0%	23%	0%	0%	23%	0%	0%	Cn1c(Br)nc2c(Sc3ccccc3)ncnc21
0%	3%	8%	0%	0%	2%	0%	0%	1%	2%	0%	0%	0%	0%	Fc1ccc(Cc2[nH]cnc3ncnc2-3)cc1
12%	15%	8%	9%	14%	11%	11%	9%	16%	8%	9%	21%	7%	14%	Cn1cnc2c(-c3ccccc3)ncnc21
0%	4%	8%	0%	8%	4%	0%	3%	27%	1%	0%	30%	0%	6%	Cn1c(-c2ccc([S+](C)[O-])cc2)nc2c(Sc3ccccc3)ncnc21 (configuration not stated)
0%	0%	0%	0%	0%	8%	0%	3%	27%	0%	0%	16%	0%	0%	Fc1ccc(Cn2cnc3c(Sc4ccc(F)cc4)ncnc32)cc1
10%	0%	8%	3%	13%	3%	6%	3%	17%	6%	12%	6%	0%	7%	Cn1cnc2c(Sc3ccccc3)ncnc21
47%	6%	3%	0%	4%	0%	0%	0%	29%	18%	5%	16%		12%	Fc1ccc(CSc2[nH]cnc3ncnc2-3)cc1
